Changes are numbered by the printed parent chain. Entries after “also recorded” stand apart in the source; their conditions may differ. Blank lines part the entries; values can stand above or below the molecule they belong to.
Legend:
[1] = target: T1, 14‐3‐3ζ Y82A (Homo sapiens, UniProt P63104, Y82A); experiment: ExoS peptide binding to 14‐3‐3ζ Y82A by microscale thermophoresis, effect of ATP; settings: MST; different concentrations of ATP
T1 sequence (P63104 1-245 Y82A): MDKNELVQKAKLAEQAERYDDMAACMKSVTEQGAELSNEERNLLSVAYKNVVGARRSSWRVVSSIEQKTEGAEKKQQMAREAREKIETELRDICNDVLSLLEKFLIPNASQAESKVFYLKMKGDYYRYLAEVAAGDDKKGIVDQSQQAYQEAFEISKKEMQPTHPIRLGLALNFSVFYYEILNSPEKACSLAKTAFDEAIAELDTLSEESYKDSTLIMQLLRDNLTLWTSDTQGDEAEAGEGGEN
Method in brief: (§1)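 Purified untagged mutant 14‑3‑3ζ, starting at 32 μM, serially diluted 2‑fold in 10 μM FAM‑labeled peptide, in the FP binding buffer (50 mM Na‑HEPES pH 8.0, 150 mM NaCl, 10% glycerol), with ATP at several concentrations. Fluorescent counts and power set beforehand. Samples read in standard glass capillaries on a Monolith NT.115.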

[2] = target: T2, 14‐3‐3ζ R55A (Homo sapiens, UniProt P63104, R55A); experiment: ExoS peptide binding to 14‐3‐3ζ R55A by microscale thermophoresis, effect of ATP; settings: MST; different concentrations of ATP
T2 sequence (P63104 1-245 R55A): T1 sequence (P63104 1-245 Y82A) with R55A, A82Y
Method in brief: as §1

[3] = target: T3, 14‐3‐3ζ WT (Homo sapiens, UniProt P63104); experiment: LiP‐MS; format: binding; settings: 500 μM ATPγS
T3 sequence (P63104 1-245): T1 sequence (P63104 1-245 Y82A) with A82Y

[4] = target: T3, 14‐3‐3ζ WT; format: binding; settings: MST
Method in brief: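 Labelled peptide binding by thermophoresis with recombinant, TEV‐cleaved 14‐3‐3ζ WT. Protein from 32 μM serially diluted 2‐fold with 10 μM FAM‐peptide in FP buffer (50 mM Na‐HEPES pH 8.0, 150 mM NaCl, 10% glycerol), at varied ATP concentrations. Fluorescence counts and power set per manufacturer. Standard glass capillaries; fit in instrument software.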

[5] = target: T3, 14‐3‐3ζ WT; format: binding; settings: FP, 25°C, 30 min; for effect on binding of mode 1 or mode 2 peptides to 14‐3‐3ζ: 1 mM ATP or ATPγS, peptide 62.5 nM, protein 8 to 0.0625 μM
Method in brief: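 Untagged recombinant 14‐3‐3ζ WT apoprotein (His‐tagged, expressed in E. coli BL21 DE3, Ni‐NTA then size exclusion, TEV‐cleaved) in 50 mM Na‐HEPES pH 8.0, 150 mM NaCl, 10% glycerol. N‐terminal FAM peptides fixed at 62.5 nM, protein titrated 8 to 0.0625 μM, ±1 mM ATP or ATPγS in binding buffer. 30 min at 25°C in the dark, then anisotropy read; K_D fitted.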

[6] = test system: 14‐3‐3ζ E180A; format: binding, human; settings: FP; 1 mM ATP; 5FAM‐labeled ExoS peptide 62.5 nM, 25°C, 30 min
Method in brief: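 Recombinant human 14‑3‑3ζ mutant, His‑tagged, expressed in E. coli BL21 DE3, purified by Ni‑NTA and size exclusion, tag removed with TEV, buffer‑exchanged into 50 mM Na‑HEPES pH 8.0, 150 mM NaCl, 10% glycerol. N‑terminal FAM‑peptide held at 62.5 nM, protein titrated 8 to 0.0625 μM, 1 mM ATP in binding buffer. 25°C, dark, 30 min; anisotropy change read; K_D fitted.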

[7] = target: T1, 14‐3‐3ζ Y82A; experiment: ExoS peptide binding to Y82A by surface plasmon resonance, effect of ATPγS; settings: SPR; 10 μM to 1 mM ATPγS with 10 μM peptide; HBS‐P pH 7.4; qualitative
Method in brief: (§2)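 Mutant 14‑3‑3ζ amine‑coupled to a CM5 chip at 4000 RU. ATPγS from 10 μM to 1 mM, together with 10 μM peptide, injected in HBS‑P (10 mM Na‑HEPES pH 7.4, 150 mM NaCl, 0.005% Tween‑20). RU changes on association and dissociation tracked; sensorgrams fitted to a 1:1 binding model.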

[8] = target: T2, 14‐3‐3ζ R55A; experiment: ExoS peptide binding to R55A by surface plasmon resonance, effect of ATPγS; settings: SPR; 10 μM to 1 mM ATPγS with 10 μM peptide; HBS‐P pH 7.4; qualitative
Method in brief: as §2

[9] = target: T3, 14‐3‐3ζ WT; experiment: Peptide binding to 14‐3‐3ζ WT by surface plasmon resonance, effect of ATPγS; settings: SPR, HBS‐P pH 7.4
Method in brief: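 Amine coupling of recombinant 14‐3‐3ζ WT onto a CM5 chip to 4000 RU. Analyte 10 μM peptide with 10 μM to 1 mM ATPγS in HBS‐P (10 mM Na‐HEPES pH 7.4, 150 mM NaCl, 0.005% v/v Tween‐20). RU change during association and dissociation recorded. Sensorgrams fitted to a 1:1 binding model; relative response compared across ATPγS concentrations.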

[10] = test system: 14‐3‐3τ; settings: cited from earlier work

- effect on binding of ExoS peptide to Y82A [1]: did not affect the binding
- effect on binding of ExoS peptide to R55A [2]: did not affect the binding
- effect on binding of phosphopeptide to ζWT ([4]; FAM‐labeled peptide): did not show any effect
- effect on binding of mode 1 or mode 2 peptides to 14‐3‐3ζ [5]: no effect
- effect on binding of ExoS peptide to 14‐3‐3ζ WT ([5]; 1 mM ATP, 5FAM‐labeled ExoS peptide 62.5 nM): marginally but reproducibly decreased
- effect on binding of ExoS peptide to E180A mutant [6]: marginally but reproducibly decreased
Molecule: Nc1ncnc2c1ncn2[C@@H]1O[C@H](COP(=O)(O)OP(=O)(O)OP(=O)(O)O)[C@@H](O)[C@H]1O [ATP]
- ATP binding site suggested by LiP‐MS [3]: there is a second ATP binding site at the dimer interface
- type of inhibition of ExoS peptide binding ([4]; 14‐3‐3ζ WT, ATP at the dimer interface): as a non‐competitive inhibitor by binding to the dimer interface
- effect on binding of ExoS peptide to ζWT ([4]; different concentrations of ATP): the binding of nonphosphorylated ExoS peptide decreased in the presence of ATP; also recorded: concentration‐dependent inhibition

- effect on binding of nonphosphopeptide ExoS to Y82A [7]: definitive decrease
- effect on binding of nonphosphopeptide ExoS to R55A [8]: definitive decrease
- Log2 fold change of conformotypic peptide, ATPγS bound versus unbound ([3]; peptide YDDMAAC (19–25), C_SEMI, adjusted p 2.49E‐02): −1.0
- Log2 fold change of conformotypic peptide, ATPγS bound versus unbound ([3]; peptide YDDMAACMK (19–27), FULL_TRP, adjusted p 6.47E‐03): 1.8
- effect on binding of mode 1 or mode 2 peptides to 14‐3‐3ζ [5]: no effect
- effect on binding of mode 2 phosphopeptide to 14‐3‐3ζ WT ([9]; 1 mM ATPγS): did not show any effect
Molecule: Nc1ncnc2c1ncn2[C@@H]1O[C@H](CO[P@](=O)(O)O[P@](=O)(O)O[P@@](=O)(O)S)[C@@H](O)[C@H]1O [ATPγS]
- ATP binding site suggested by LiP‐MS [3]: 81–91 residues which are part of the dimer interface, were exclusively protected by ATPγS
- protection against Proteinase K cleavage (SDS PAGE) ([3]; 25°C, 30 min, Proteinase K 1:100, 1 min at 25°C): protects the protein against proteolytic cleavage
- effect on binding of nonphosphopeptide ExoS to ζWT ([9]; 10 μM to 1 mM ATPγS with 10 μM peptide, qualitative): definitive decrease; also recorded: concentration‐dependent inhibition

B1: 14‐3‐3τ: 14‐3‐3 tau paralog (protein, UniProt P27348 1-245, looked up)
14-3-3 protein theta: MEKTELIQKAKLAEQAERYDDMATCMKAVTEQGAELSNEERNLLSVAYKNVVGGRRSAWRVISSIEQKTDTSDKKLQLIKDYREKVESELRSICTTVLELLDKYLIANATNPESKVFYLKMKGDYFRYLAEVACGDDRKQTIDNSQGAYQEAFDISKKEMQPTHPIRLGLALNFSVFYYEILNNPELACTLAKTAFDEAIAELDTLNEDSYKDSTLIMQLLRDNLTLWTSDSAGEECDAAEGAEN
- ATP/ADP exchange activity [10]: has an ATP/ADP exchange activity
